Laboratory results published in ChEMBL document CHEMBL3865824, “New (E)-1-alkyl-1H-benzo[d]imidazol-2-yl)methylene)indolin-2-ones: Synthesis, in vitro cytotoxicity evaluation and apoptosis inducing studies” (Eur J Med Chem, 2016).
pIC50: −log10 of the molar value.

Experiments:
[1] = Cytotoxicity against human MDA-MB-231 cells assessed as growth inhibition at 50 uM after 48 hrs by MTT assay relative to control; type: functional; conditions: MDA-MB-231, 48 h, read-out: GI
Outline: (§1)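 Cells grown in DMEM or MEM with 10% FBS at 37 °C, 5% CO2. Seeded at 1×10^4 cells/well, incubated 48 h, then exposed to compound for 48 h with vehicle control. MTT (5 mg/mL stock) added for 4 h; formazan dissolved in DMSO, absorbance read at 570 nm. Preliminary screen at 50 µM. Compounds giving >50% inhibition were tested for dose-response curves; IC50 derived by linear regression of % inhibition versus concentration. Mean of three independent experiments in triplicate.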

[2] = Cytotoxicity against human PC3 cells assessed as growth inhibition at 50 uM after 48 hrs by MTT assay relative to control; type: functional; conditions: PC-3, 48 h, read-out: GI; outline: as §1
[3] = Cytotoxicity against human PC3 cells assessed as reduction in cell viability after 48 hrs by MTT assay; type: functional, cell-based; conditions: PC-3, 48 h; outline: as §1
[4] = Cytotoxicity against human A549 cells assessed as reduction in cell viability after 48 hrs by MTT assay; type: functional, cell-based; conditions: A549, 48 h; outline: as §1
[5] = Cytotoxicity against human BT549 cells assessed as reduction in cell viability after 48 hrs by MTT assay; type: functional, cell-based; conditions: BT-549, 48 h; outline: as §1
[6] = Cytotoxicity against human DU145 cells assessed as reduction in cell viability after 48 hrs by MTT assay; type: functional, cell-based; conditions: DU-145, 48 h; outline: as §1
[7] = Cytotoxicity against human MDA-MB-231 cells assessed as reduction in cell viability after 48 hrs by MTT assay; type: functional, cell-based; conditions: MDA-MB-231, 48 h; outline: as §1
[8] = Cytotoxicity against human MCF7 cells assessed as growth inhibition at 50 uM after 48 hrs by MTT assay relative to control; type: functional; conditions: MCF7, 48 h, read-out: GI; outline: as §1
[9] = Cytotoxicity against human DU145 cells assessed as growth inhibition at 50 uM after 48 hrs by MTT assay relative to control; type: functional; conditions: DU-145, 48 h, read-out: GI; outline: as §1
[10] = Cytotoxicity against HGC cells assessed as growth inhibition at 50 uM after 48 hrs by MTT assay relative to control; type: functional; conditions: Homo sapiens, read-out: GI; outline: as §1
[11] = Cytotoxicity against human BT549 cells assessed as growth inhibition at 50 uM after 48 hrs by MTT assay relative to control; type: functional; conditions: BT-549, 48 h, read-out: GI; outline: as §1
[12] = Cytotoxicity against HGC cells assessed as reduction in cell viability after 48 hrs by MTT assay; type: functional, cell-based; conditions: Homo sapiens; outline: as §1
[13] = Cytotoxicity against […] cells assessed as growth inhibition at 50 uM after 48 hrs by MTT assay relative to control; type: functional; conditions: Mus musculus, 4T1, 48 h; read-out: GI; outline: as §1
[14] = Cytotoxicity against […] cells assessed as reduction in cell viability after 48 hrs by MTT assay; type: functional, cell-based; conditions: 4T1, 48 h; outline: as §1
[15] = Cytotoxicity against human MCF7 cells assessed as reduction in cell viability after 48 hrs by MTT assay; type: functional, cell-based; conditions: MCF7, 48 h; outline: as §1
[16] = Cytotoxicity against human A549 cells assessed as growth inhibition at 50 uM after 48 hrs by MTT assay relative to control; type: functional; conditions: A549, 48 h, read-out: GI; outline: as §1

Compound	inhibition of growth at 50 µM [1]	inhibition of growth at 50 µM [2]	pIC50 [3]	pIC50 [4]	pIC50 [5]	pIC50 [6]	pIC50 [7]	inhibition of growth at 50 µM [8]	inhibition of growth at 50 µM [9]	inhibition of growth at 50 µM [10]	inhibition of growth at 50 µM [11]	pIC50 [12]	inhibition of growth at 50 µM [13]	pIC50 [14]	pIC50 [15]	inhibition of growth at 50 µM [16]
CCn1c(/C=C2/C(=O)Nc3ccc(C)cc32)nc2ccccc21	> 50%	> 50%	4.41	< 4.30	< 4.30	4.41	4.39	< 50%	> 50%	< 50%	< 50%	< 4.30	> 50%	4.40	< 4.30	< 50%
Cn1c(/C=C2/C(=O)Nc3ccc([N+](=O)[O-])cc32)nc2ccccc21		< 50%	< 4.30	< 4.30		< 4.30			< 50%				< 50%	< 4.30		< 50%
CCn1c(/C=C2/C(=O)Nc3ccc(Br)cc32)nc2ccccc21		> 50%	4.37	< 4.30		4.34			> 50%	< 50%		< 4.30	> 50%	4.39		< 50%
Cn1c(/C=C2/C(=O)Nc3ccccc32)nc2ccccc21	< 50%	< 50%	< 4.30	< 4.30	< 4.30	4.36	< 4.30	< 50%	> 50%	< 50%	< 50%	< 4.30	< 50%	< 4.30	< 4.30	< 50%
Cn1c(/C=C2/C(=O)Nc3ccc(F)cc32)nc2ccccc21	> 50%	> 50%	4.47	4.46	4.57	4.49	4.66	> 50%	> 50%	> 50%	> 50%	4.42	> 50%	4.53	4.50	> 50%
CCn1c(/C=C2/C(=O)Nc3ccccc32)nc2ccccc21	< 50%	> 50%	4.42	< 4.30	< 4.30	< 4.30	< 4.30		< 50%	< 50%	< 50%	< 4.30	< 50%	< 4.30		< 50%
CCn1c(/C=C2/C(=O)Nc3ccc(Cl)cc32)nc2ccccc21	> 50%	< 50%	< 4.30	< 4.30	< 4.30	< 4.30	4.43	< 50%	< 50%	< 50%	< 50%	< 4.30	< 50%	< 4.30	< 4.30	< 50%
CCn1c(/C=C2/C(=O)Nc3ccc(F)cc32)nc2ccccc21	< 50%	< 50%	< 4.30	< 4.30	< 4.30	4.39	< 4.30	< 50%	> 50%	< 50%	< 50%	< 4.30	< 50%	< 4.30	< 4.30	< 50%
